# Measurements from different studies.
# Compare with care: the assays were run in different laboratories.
# Target: Serine/threonine-protein kinase 17A (STK17A, Homo sapiens, UniProt Q9UEE5)
# Residues used in one study (Q9UEE5 1-414): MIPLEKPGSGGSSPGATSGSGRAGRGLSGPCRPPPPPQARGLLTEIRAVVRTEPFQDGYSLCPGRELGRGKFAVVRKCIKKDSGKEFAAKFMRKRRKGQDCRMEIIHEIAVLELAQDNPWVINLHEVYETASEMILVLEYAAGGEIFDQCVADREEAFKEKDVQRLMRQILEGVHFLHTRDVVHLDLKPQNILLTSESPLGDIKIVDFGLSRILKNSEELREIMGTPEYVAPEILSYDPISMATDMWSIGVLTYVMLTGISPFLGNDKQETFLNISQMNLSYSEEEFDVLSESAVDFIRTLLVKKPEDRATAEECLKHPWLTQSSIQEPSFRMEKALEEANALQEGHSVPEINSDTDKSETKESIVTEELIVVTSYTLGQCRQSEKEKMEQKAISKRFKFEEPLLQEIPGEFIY
SMILES,effect on,method,tested at,remaining binding [%]
C[C@H](c1cccc(C#N)c1)n1cc(Cl)cc(C(N)=O)c1=N,cell-free assay,competition with immobilised ligand,1 µM,85
Cc1cnn2ncc(-c3ccnc(N(C)C)n3)c2c1,binding,,1 µM,86
CC1=C(C#N)[C@@H](c2ccc3[nH]nc(C)c3c2)C(C#N)=C(c2ccc(Cl)cc2)N1,cell-free assay,competition with immobilised ligand,1 µM,100
CN(C)c1nccc(-c2cnc3ncccn23)n1,binding,,1 µM,100
Cc1c(C(=O)O)cc(-c2ccc(C3CCNCC3)cc2)c2ccc(-c3ccc(C(F)(F)F)cc3)cc12,cell-free assay,competition with immobilised ligand,1 µM,99
O=C(c1ccc(Nc2ncc(Cl)c(-c3ccc(Cl)s3)n2)cc1)N1CCC(N2CCCC2)CC1,binding,competition with immobilised ligand,1 µM,0.8
c1ccc(N2CCN(Cc3nc4ccccc4[nH]3)CC2)nc1,cell-free assay,competition with immobilised ligand,1 µM,100
O=C(c1ccc(Nc2nccc(-c3cc4ccccc4s3)n2)cc1)N1CCC(N2CCCC2)CC1,binding,competition with immobilised ligand,1 µM,0.3
c1cncc(-c2cccc(Nc3nccc(NC4CCCCC4)n3)c2)c1,binding,competition with immobilised ligand,10 µM,47
N[C@H]1CCN(c2nccc(-c3cnn4ncccc34)n2)C1,binding,,1 µM,100
O=C(Nc1c[nH]nc1C(=O)NC1CCNCC1)c1cc(F)cc(F)c1,binding,competition with immobilised ligand,1 µM,95
F[C@@H]1CCN(c2nccc(-c3cnn4ncccc34)n2)C1,binding,,1 µM,100
CNC(=O)Nc1ccc2c(c1)CC[C@@]21OC(=O)N(CC(=O)N(Cc2ccc(F)cc2)[C@@H](C)C(F)(F)F)C1=O,cell-free assay,competition with immobilised ligand,1 µM,100
C[C@H]1CCN(c2nccc(-c3cnn4ncccc34)n2)C1,binding,,1 µM,13
Cn1nc(C(=O)NCc2ccc(C(=O)O)cc2)cc1-c1ccc2[nH]ccc2c1,cell-free assay,competition with immobilised ligand,0.1 µM,92
CNC(=O)[C@@H]1CC[C@@H](n2c(-c3ccc4cnccc4c3)nc3ccc(C(=O)NCc4cccc(C(N)=O)c4)cc32)C1,binding,competition with immobilised ligand,1 µM,100
CSc1cccnc1N1CCN(Cc2nc3ccccc3[nH]2)CC1,cell-free assay,competition with immobilised ligand,1 µM,98
Nc1ncc2c(n1)-c1c([nH]c3ccc(C#CC4CC4)cc13)CCCC2,binding,competition with immobilised ligand,1 µM,98
c1cnn2ncc(-c3ccnc(N4CCC45COC5)n3)c2c1,binding,,1 µM,100
O=C(c1ccc(Nc2ncc(Cl)c(-c3cc4ccccc4s3)n2)cc1)N1CCC(N2CCCC2)CC1,binding,competition with immobilised ligand,1 µM,0
C[C@@H](c1ccc(-n2cnc3c(N)ncnc32)cc1)N1CCc2nn(C)c(Cc3ccccc3)c2C1=O,binding,competition with immobilised ligand,0.1 µM,91
FC(F)(F)Oc1cccc(-c2cnc3ccc(-c4ccncc4)nn23)c1,cell-free assay,competition with immobilised ligand,5 µM,12
